Data set [1] has as its system HCT-116. Put plainly: Antiproliferative activity against human HCT116 cells expressing wild type p53 after 5 days by MTS assay. It counts as functional, cell-based. Put shortly: (§1)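 Cells (wild-type or mutant p53) grown in recommended medium with 10% FBS at 37 °C under 5% CO2. Compounds were kept as 1 mmol/L DMSO stocks. Cells were seeded in 96-well plates and treated with serial concentrations (highest 10 µM) for 5 days, then read by MTS. Viability is % of untreated controls, mean SD, n = 4.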
For orientation: Tetrazolium dyes change colour on reduction, which living cells bring about.

Another data set has as its system RKO. Briefly: Antiproliferative activity against human RKO cells expressing wild type p53 after 5 days by MTS assay. The format is functional, cell-based. In outline: as §1
For the next data set, the species on record is Homo sapiens. Put plainly: Antiproliferative activity against human MDA-MB-435S cells harboring p53 mutant at 10 uM after 5 days by MTS assay. The format is functional, cell-based. Put shortly: as §1
In the next data set the test system is HeLa. Briefly: Antiproliferative activity against human HeLa cells harboring p53 mutant at 10 uM after 5 days by MTS assay. The format is functional, cell-based. In outline:
as §1

The test system of the next data set is SW480. Briefly: Antiproliferative activity against human SW480 cells harboring p53 mutant at 10 uM after 5 days by MTS assay. It counts as functional, cell-based. Put shortly:
as §1

Data set [2] has as its system SJSA-1. Put plainly: Antiproliferative activity against human SJSA1 cells expressing wild type p53 after 5 days by MTS assay. The format is functional, cell-based. Put shortly: as §1
In data set [3] the test system is SJSA-1. Briefly: Cellular uptake in human SJSA1 cells expressing wild type p53 at 5 uM after 1 hr by fluorometric analysis in presence of nutlin-glycine. It counts as ADME, cell-based. The settings on record: sjsa-1, 1 h.
Data set [4] has as its system SJSA-1. Put plainly: Cellular uptake in human SJSA1 cells expressing wild type p53 at 1 to 5 uM after 1 hr by fluorometric analysis. The format is ADME, cell-based. As to conditions: sjsa-1, 1 h. Put shortly: (§2)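 SJSA-1 or HCT116 cells were plated at 400,000/well and attached for 24 h. Fluorescein conjugate or free FAM was added at final 1 and 5 µM for 1 h at 37 °C, with DMSO and medium-only controls. Cells were washed three times in warm PBS, scraped and counted. About 10,000 cells/well were read by fluorescence at 485/520 nm; 3 runs per sample.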

Data set [5] deals with HCT-116. Briefly: Cellular uptake in human HCT116 cells expressing wild type p53 at 1 to 5 uM after 1 hr by fluorometric analysis. It counts as ADME, cell-based. As to conditions: hct-116, 1 h. Put shortly: as §2
For data set [6], the system named is HCT-116. Briefly: Cellular uptake in human HCT116 cells expressing wild type p53 at 5 uM after 1 hr by fluorometric analysis in presence of nutlin-glycine. The settings on record: hct-116, 1 h.

Calls of active or inactive are those of the source. The calls are words filed in the database; no cut-off is given here.

As for `COc1ccc(C2=N[C@@H](c3ccc(Cl)cc3)[C@@H](c3ccc(Cl)cc3)N2C(=O)N2CCNC(=O)C2)c(OC(C)C)c1` (relative stereo), the Activity entry with HCT-116 [1], in the data set on RKO and with SJSA-1 [2] was “Dose-dependent effect” each time. Also, the outcome in the data set filed under Homo sapiens, in the data set on HeLa and with SW480 was inactive.

For `CCOc1cc(OC)ccc1C1=N[C@@H](c2ccc(Br)cc2)[C@@H](c2ccc(Br)cc2)N1C(=O)N1CCN(CCOC(=O)CN)CC1` (relative stereo), the Activity entry with HCT-116 [1], in the data set with RKO and in the data set on SJSA-1 [2] was “Dose-dependent effect” each time. Moreover, the result in the data set listed under Homo sapiens, in the data set with HeLa and with SW480 was inactive.

`CCOc1cc(OC)ccc1C1=N[C@@H](c2ccc(Br)cc2)[C@@H](c2ccc(Br)cc2)N1C(=O)N1CCN(CCOC(=O)CNC(=O)c2ccc(C(=O)O)c(-c3c4ccc(=O)cc-4oc4cc(O)ccc34)c2)CC1` (relative stereo): the Drug uptake entry in the data set with SJSA-1 [3] is on record as “Not Active”; in the data set on SJSA-1 [4] it was “Active”; in the data set with HCT-116 [5] it was “Active”; with HCT-116 [6], “Not Active”.

Values taken from ChEMBL document CHEMBL2346594, “Synthesis and evaluation of an imidazole derivative-fluorescein conjugate” (Bioorg Med Chem, 2013).
